The test system of assay [1] is human lung carcinoma A549. Description: A549 human lung carcinoma xenograft model. The assay is classed as in vivo, mouse. The note with it: 2 mg/kg intraperitoneally every 2 d; vs vehicle control, P < 0.005. A general note: In xenograft studies the graft and the host belong to different species.
In assay [2] the target is CXCR7 (SDF-1 binding site on MCF-7 cells) (Homo sapiens, UniProt P25106). In words: Radioligand.
For assay [3], the system named is CEM-NKr cells. Description: Cell migration of CEM-NKr cells. The assay is classed as cell-based, human. The conditions noted are these: unpublished data. In outline:
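Cells in chemotaxis buffer (HBSS with Ca2+, Mg2+, 0.1% BSA) were placed above a 3 or 5 μm pore filter, sized to the cells, with chemokine in the lower chamber. After 90 min at 37°C, filters were removed, CyQuant was added to the lower chamber, and migrated cells were read at 540 nm.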

In assay [4] the target is CXCR4 (CEM-NKr cells) (Homo sapiens, UniProt P61073). Description: 125I SDF-1 competition binding to CEM-NKr cells. In outline:
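Whole CEM-NKr cells were incubated with 125I SDF-1 in the presence of unlabeled SDF-1α, a CXCR4 antagonist, or a CXCR7 antagonist as competitors. Cell-bound radioactivity was counted in a γ counter.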

The subject of assay [5] is CEM-NKr cells. Description: Calcium mobilization in CEM-NKr cells. The assay is classed as cell-based, human. The note with it: unpublished data. The method, boiled down:
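Cells were loaded with the ratiometric intracellular dye Indo-1, and the calcium response was recorded on addition of SDF-1α.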
(Calcium flux is commonly read through the fluorescence of an indicator in the cells.)

Assay [6] deals with CXCR7 on mouse B cell lymphoma BCL1 (Mus musculus, UniProt P56485). In words: 125I SDF-1 binding profile on BCL1 cells. The conditions noted are these: Fig. 3 B; 100 nM chemokine, 10 μM small molecules. In outline: (§1)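 Intact cells bound 125I SDF-1 with or without 100 nM unlabelled chemokine, 10 μM CXCR7 antagonist or 10 μM CXCR4 antagonist. Cell-bound radioactivity was counted in a γ counter. CXCR7 binding was taken as binding displaced by unlabelled ligand or the CXCR7 antagonist but not by the CXCR4 antagonist.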

The target in assay [7] is CXCR7 on human cervical carcinoma HeLa cells (Homo sapiens, UniProt P25106). In words: 125I SDF-1 binding profile on HeLa cells. The conditions noted are these: Fig. 3 B; 100 nM chemokine, 10 μM small molecules. The method, boiled down: as §1
Assay [8] relates to MCF-7 cells. Description: Cell migration of MCF-7 cells. The assay is classed as cell-based, human. The note with it: agonist response. In outline:
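Cells in HBSS with Ca2+, Mg2+ and 0.1% BSA were placed above a filter (3 or 5 μm pores, chosen by cell size) in a 96-well microchamber, with chemokine below. After 90 min at 37°C in humidified air, the filter was removed. Cells in the lower chamber were quantified with CyQuant fluorescence at 540 nm.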

The target of assay [9] is human CXCR7 (RDC1) (Homo sapiens, UniProt P25106). In words: Radioligand. The assay is classed as binding.
Assay [10] addresses CXCR7 (SDF-1 binding site on fetal liver cells) (Mus musculus, UniProt P56485). The note with it: 125I SDF-1.
The subject of assay [11] is MCF-7 cells. Description: Calcium mobilization in MCF-7 cells. The assay is classed as cell-based, human. The conditions noted are these: agonist response. In outline:
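Cells were loaded with the ratiometric dye Indo-1 and stimulated with 10 nM SDF-1α. The intracellular calcium trace was recorded around ligand addition. The analysis was reproduced in at least 10 independent studies.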

Chain of CXCR7 (SDF-1 binding site on MCF-7 cells) (P25106 whole entry): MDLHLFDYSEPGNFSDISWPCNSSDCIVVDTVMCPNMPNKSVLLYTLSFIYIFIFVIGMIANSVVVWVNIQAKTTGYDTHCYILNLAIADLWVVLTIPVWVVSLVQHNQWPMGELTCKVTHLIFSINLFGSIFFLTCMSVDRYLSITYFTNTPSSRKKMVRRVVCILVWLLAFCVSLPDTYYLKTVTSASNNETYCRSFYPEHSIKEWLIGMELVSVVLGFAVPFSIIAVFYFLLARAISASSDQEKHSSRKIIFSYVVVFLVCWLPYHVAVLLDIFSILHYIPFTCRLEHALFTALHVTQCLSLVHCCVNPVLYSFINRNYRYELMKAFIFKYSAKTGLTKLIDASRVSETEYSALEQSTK
Chain of CXCR4 (CEM-NKr cells) (P61073 whole entry): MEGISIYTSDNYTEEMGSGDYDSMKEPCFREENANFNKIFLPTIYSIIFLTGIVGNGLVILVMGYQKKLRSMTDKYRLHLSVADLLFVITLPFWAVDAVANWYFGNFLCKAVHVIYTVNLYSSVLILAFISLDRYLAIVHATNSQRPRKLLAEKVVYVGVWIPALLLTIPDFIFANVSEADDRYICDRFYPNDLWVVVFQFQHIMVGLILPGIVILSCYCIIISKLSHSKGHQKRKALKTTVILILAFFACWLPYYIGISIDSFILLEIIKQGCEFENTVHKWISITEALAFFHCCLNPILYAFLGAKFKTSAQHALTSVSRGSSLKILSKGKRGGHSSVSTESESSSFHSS
Chain of CXCR7 on mouse B cell lymphoma BCL1 (P56485 whole entry): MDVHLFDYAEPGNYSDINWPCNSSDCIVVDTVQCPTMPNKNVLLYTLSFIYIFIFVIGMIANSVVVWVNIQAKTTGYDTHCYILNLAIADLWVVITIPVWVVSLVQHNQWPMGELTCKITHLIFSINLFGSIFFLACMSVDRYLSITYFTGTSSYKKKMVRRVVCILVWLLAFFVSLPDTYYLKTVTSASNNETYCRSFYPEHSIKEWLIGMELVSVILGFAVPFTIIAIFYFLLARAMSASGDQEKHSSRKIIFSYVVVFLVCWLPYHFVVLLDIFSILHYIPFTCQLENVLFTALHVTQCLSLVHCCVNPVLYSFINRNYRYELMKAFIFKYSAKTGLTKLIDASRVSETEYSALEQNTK
Chain of CXCR7 (SDF-1 binding site on fetal liver cells) (P56485 whole entry): as above
Chain of CXCR7 on human cervical carcinoma HeLa cells (P25106 whole entry): as the sequence (P25106 whole entry) above
Chain of human CXCR7 (RDC1) (P25106 whole entry): as above

For the compound `N[C@@H](Cc1ccc(N(CCCl)CCCl)cc1)C(=O)O` [Melphalan], the “tumor volume at 49 d, A549 model (positive control)” value in [1] was “reduced tumor volume”.

For `c1cc(CN2CCCNCCNCCCNCC2)ccc1CN1CCCNCCNCCCNCC1` [AMD3100], the “inhibition of 125I SDF-1 binding to MCF-7 cells (in words)” value in [2] was “not to MCF-7 cells”. Moreover, the “inhibition of SDF-1-induced cell migration of CEM-NKr cells” value in [3] is on record as “inhibited all functions”. Moreover, the “inhibition of 125I SDF-1 binding to CEM-NKr cells (in words)” value in assay [4] is listed as “inhibited binding”. Further, in assay [5], the “inhibition of SDF-1-induced calcium mobilization in CEM-NKr cells” value was “inhibited all functions”.

Turning to “Mig: chemokine Mig (CXCL9), thought to bind only CXCR3”, in [2], the “inhibition of 125I I-TAC binding to MCF-7 cells (in words)” value is “no inhibitory effect” and the “inhibition of 125I SDF-1 binding to MCF-7 cells (in words)” value was “no inhibitory effect”.

Regarding “IP10: chemokine IP10 (CXCL10), thought to bind only CXCR3”, in assay [2], the “inhibition of 125I I-TAC binding to MCF-7 cells (in words)” value is listed as “no inhibitory effect” and the “inhibition of 125I SDF-1 binding to MCF-7 cells (in words)” value is “no inhibitory effect”.

As to “I-TAC: CXC chemokine interferon-inducible T cell α chemoattractant, also known as CXCL11”, the “inhibition of 125I SDF-1 binding to BCL1 cells” value in assay [6] is recorded as “inhibited”. In addition, the “inhibition of 125I SDF-1 binding to HeLa cells” value in assay [7] is given as “inhibited”. Besides, the “chemokine-induced migration of MCF-7 cells” value in assay [8] is “failed to induce”. Moreover, in assay [9], the “inhibition of 125I SDF-1 binding to RDC1 (CXCR7) transfectants (in words)” value is listed as “blocked”. Moreover, the “inhibition of 125I SDF-1 binding to MCF-7 cells (in words)” value in assay [2] is reported as “strongly displaced”. Further, the “inhibition of the SDF-1 binding site of E13 embryos of CXCR4-/- mice” value in assay [10] is on record as “inhibited”. The “chemokine-induced calcium mobilization in MCF-7 cells” value in [11] was “failed to induce”.
